Source: ChEMBL document CHEMBL4765350, “Receptor-interacting protein kinase 2 (RIPK2) and nucleotide-binding oligomerization domain (NOD) cell signaling inhibitors based on a 3,5-diphenyl-2-aminopyridine scaffold” (Eur J Med Chem, 2020)
Calls of active or inactive are those of the source. The rule behind the calls is not given here.

Columns and labels:
[1] = biological target: T1, Receptor-interacting serine/threonine-protein kinase 2 (Homo sapiens, UniProt O43353); assay: Inhibition of recombinant human RIPK2 incubated for 2 hr by ADP-Glo assay
T1 sequence (O43353 whole entry): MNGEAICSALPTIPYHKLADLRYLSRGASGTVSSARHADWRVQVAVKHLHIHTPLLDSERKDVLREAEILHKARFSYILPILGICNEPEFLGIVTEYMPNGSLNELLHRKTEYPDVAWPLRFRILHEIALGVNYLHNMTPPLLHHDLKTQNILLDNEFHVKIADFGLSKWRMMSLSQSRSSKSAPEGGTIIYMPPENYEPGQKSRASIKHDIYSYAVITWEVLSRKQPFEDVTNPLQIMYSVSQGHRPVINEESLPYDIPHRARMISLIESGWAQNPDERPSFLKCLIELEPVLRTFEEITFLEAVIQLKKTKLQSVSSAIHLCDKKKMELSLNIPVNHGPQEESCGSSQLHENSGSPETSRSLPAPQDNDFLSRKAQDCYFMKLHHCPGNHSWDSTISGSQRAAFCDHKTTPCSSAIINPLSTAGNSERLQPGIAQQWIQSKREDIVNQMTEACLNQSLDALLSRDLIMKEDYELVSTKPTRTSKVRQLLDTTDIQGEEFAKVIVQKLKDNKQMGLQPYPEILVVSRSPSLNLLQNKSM
Summary of the method: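 IC50 values reported as the mean of two or three determinations ± standard deviation.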

Activin receptor type-1 = biological target: T2, Activin receptor type-1 (Homo sapiens, UniProt Q04771); assay: Inhibition of human ALK2 using casein as substrate in presence of 10 uM [gamma33P] ATP by kinase assay
T2 sequence (Q04771 whole entry): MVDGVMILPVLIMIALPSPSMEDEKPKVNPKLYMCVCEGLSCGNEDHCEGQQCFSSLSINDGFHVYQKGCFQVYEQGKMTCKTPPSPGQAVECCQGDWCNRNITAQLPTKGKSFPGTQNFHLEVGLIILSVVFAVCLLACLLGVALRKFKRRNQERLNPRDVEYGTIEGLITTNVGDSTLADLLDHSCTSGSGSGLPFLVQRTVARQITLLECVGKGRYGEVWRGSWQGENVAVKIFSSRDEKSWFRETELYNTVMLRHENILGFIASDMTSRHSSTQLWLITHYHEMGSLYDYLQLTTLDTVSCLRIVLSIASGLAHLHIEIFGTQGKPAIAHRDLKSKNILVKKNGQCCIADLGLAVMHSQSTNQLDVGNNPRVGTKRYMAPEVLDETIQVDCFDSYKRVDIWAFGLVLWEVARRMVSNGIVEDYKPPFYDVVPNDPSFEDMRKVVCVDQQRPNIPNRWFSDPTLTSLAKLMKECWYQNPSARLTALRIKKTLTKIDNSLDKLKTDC

[2] = biological target: Nucleotide-binding oligomerization domain-containing protein 2 (Homo sapiens) (UniProt Q9HC29); assay: Inhibition of human NOD2 expressed in HEK293 cells coexpressing NFkappaB-SEAP reporter at 10 uM measured after 7 to 9 hrs by HEKBIue reporter assay; type: cell-based; conditions: time 7-9 hrs
Chain of Nucleotide-binding oligomerization domain-containing protein 2 (Homo sapiens) (Q9HC29 whole entry, the tested form may be a part): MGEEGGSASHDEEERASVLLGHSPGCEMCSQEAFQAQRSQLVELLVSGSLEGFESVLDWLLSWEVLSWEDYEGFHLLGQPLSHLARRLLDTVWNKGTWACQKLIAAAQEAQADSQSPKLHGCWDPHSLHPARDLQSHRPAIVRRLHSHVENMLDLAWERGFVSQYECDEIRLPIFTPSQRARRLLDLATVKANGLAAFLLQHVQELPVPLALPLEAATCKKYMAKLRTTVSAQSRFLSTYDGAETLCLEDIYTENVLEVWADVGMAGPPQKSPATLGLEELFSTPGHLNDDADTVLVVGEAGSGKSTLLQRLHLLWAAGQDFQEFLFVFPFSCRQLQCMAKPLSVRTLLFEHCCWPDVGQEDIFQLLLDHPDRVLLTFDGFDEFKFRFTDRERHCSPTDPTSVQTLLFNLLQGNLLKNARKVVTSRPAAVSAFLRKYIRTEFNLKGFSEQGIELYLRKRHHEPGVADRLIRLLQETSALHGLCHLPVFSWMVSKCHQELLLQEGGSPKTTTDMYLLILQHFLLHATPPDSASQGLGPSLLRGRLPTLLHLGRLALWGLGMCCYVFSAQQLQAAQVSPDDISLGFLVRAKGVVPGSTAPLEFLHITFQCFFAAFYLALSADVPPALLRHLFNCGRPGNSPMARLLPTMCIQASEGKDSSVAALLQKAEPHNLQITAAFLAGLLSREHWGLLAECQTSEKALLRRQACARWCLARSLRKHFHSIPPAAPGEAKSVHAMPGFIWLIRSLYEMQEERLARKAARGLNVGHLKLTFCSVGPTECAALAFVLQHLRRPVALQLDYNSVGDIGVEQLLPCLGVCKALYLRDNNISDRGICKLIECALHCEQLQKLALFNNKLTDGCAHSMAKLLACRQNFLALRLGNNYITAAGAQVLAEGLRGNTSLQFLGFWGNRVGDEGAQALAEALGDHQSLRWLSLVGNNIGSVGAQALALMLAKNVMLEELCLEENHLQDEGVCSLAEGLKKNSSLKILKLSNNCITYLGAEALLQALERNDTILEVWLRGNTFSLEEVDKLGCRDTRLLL

[3] = biological target: T3, Activin receptor type-1 (Homo sapiens) (UniProt Q04771); assay: Inhibition of human ALK2 using casein as substrate at 10 uM in presence of 10 uM [gamma33P] ATP by kinase assay
T3 sequence (whole entry): T2 sequence (Q04771 whole entry)

[4] = Clearance in C57BL/6 mouse at 10 mg/kg, ip by LC-MS/MS analysis; type: ADME, organism-based; conditions: in vivo
Summary of the method: (§1)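 Single 10 mg/kg intraperitoneal dose formulated in 6% Captisol in water, given to 8-week-old female C57BL/6 mice, n = 5 mice per group; plasma concentrations followed over time to derive PK parameters.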

[5] = Stability in mouse liver microsomes assessed as intrinsic clearance; type: ADME, Microsome
[6] = Aqueous solubility of compound in PBS buffer at pH 7.4; type: physicochemical
Summary of the method: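 Solubility measured in PBS buffer at pH 7.4.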

[7] = Stability in mouse liver microsomes assessed as half life; type: ADME, Microsome
[8] = Permeability of the compound by PAMPA; type: ADME
[9] = AUC in C57BL/6 mouse at 10 mg/kg, ip by LC-MS/MS analysis; type: ADME, organism-based; design: dose 10 mg/kg; conditions: in vivo; summary of the method: as §1
[10] = biological target: T1, Receptor-interacting serine/threonine-protein kinase 2; assay: Inhibition of recombinant human RIPK2 at 10 uM incubated for 2 hr by ADP-Glo assay

Row | SMILES | IC50 [1] [nM] | IC50 (Activin receptor type-1) [nM] | inhibition [3] | further results
1 | COc1cc(NS(=O)(=O)C(C)C)cc(-c2cc(-c3ccc(N4CCNCC4)cc3)cnc2N)c1 | 13 | 11 |  | 
2 | COc1cc(-c2cc(-c3ccc(N4CCNCC4)cc3)cnc2N)cc(F)c1OC |  | 29 |  | 
3 | COc1cc(NS(=O)(=O)C(C)C)cc(-c2cc(-c3ccc(N4CCNCC4)cc3)cnc2C)c1 | 76 | 239 |  | 
4 | COc1cc(NS(C)(=O)=O)cc(-c2cc(-c3ccc(N4CCNCC4)cc3)cnc2N)c1 | 51 | 5 |  | 
5 | CCCS(=O)(=O)Nc1cc(-c2cc(-c3ccc(N4CCNCC4)cc3)cnc2N)cc(OC)c1OC |  | 57 |  | 
6 | CCCS(=O)(=O)Nc1cc(-c2cc(-c3ccc(N4CCNCC4)cc3)cnc2N)ccc1O |  | 387 |  | 
7 | CCCS(=O)(=O)Nc1cc(OC)cc(-c2cc(-c3ccc(N4CCNCC4)cc3)cnc2N)c1 | 14 | 9 |  | 
8 | CCCS(=O)(=O)NCc1cc(-c2cc(-c3ccc(N4CCNCC4)cc3)cnc2N)ccc1OC | 99 | 145 |  | 
9 | CCCS(=O)(=O)Nc1cc(-c2cc(-c3cccc(N4CCNCC4)c3)cnc2N)cc(F)c1OC | 11 | 522 |  | 
10 | COc1cc(NS(=O)(=O)c2ccccc2)cc(-c2cc(-c3ccc(N4CCNCC4)cc3)cnc2N)c1 | 23 | 5 |  | 
11 | CCCS(=O)(=O)Nc1cc(-c2cncc(-c3ccc(N4CCNCC4)cc3)c2)cc(F)c1OC | 27 |  |  | 
12 | COc1cc(-c2cc(-c3ccc(N4CCNCC4)cc3)cnc2C)cc(OC)c1OC | 100 |  |  | inhibition [2]: inactive
13 | CCCS(=O)(=O)N1CCc2ccc(-c3cc(-c4ccc(N5CCNCC5)cc4)cnc3N)cc21 | 185 |  | inactive | 
14 | CCCS(=O)(=O)Nc1cc(-c2cc(-c3ccc(N4CCNCC4)cc3)cnc2N)cc(F)c1OC | 16 | 348 |  | CL/F [4]: 59.7 mL/min/kg; CLint [5]: 27 µL/min/mg; solubility [6]: >= 100 uM; t1/2 [7]: 25.6 min; permeability [8]: 2.9 10^-6 cm/s; AUC [9]: 2920 ng·h/mL
15 | CCCS(=O)(=O)Nc1cc(-c2cc(-c3ccc(N4CCNCC4)cc3)cnc2N)ccc1C | 102 | 2120 |  | 
16 | CCCS(=O)(=O)Nc1cc(-c2cc(-c3ccc(N4CCNCC4)cc3)cnc2N)cc2c1OCCO2 | 520 |  | inactive | 

Row | SMILES | IC50 [1] [nM] | IC50 (Activin receptor type-1) [nM] | inhibition [3] | further results
17 | CCOc1cc(NS(=O)(=O)C(C)C)cc(-c2cc(-c3ccc(N4CCNCC4)cc3)cnc2N)c1 | 21 | 299 |  | 
18 | CCCS(=O)(=O)Nc1cc(-c2cc(-c3ccc(N4CCNCC4)cc3)cnc2N)cc(C)c1OC | 41 | 395 |  | 
19 | CCCS(=O)(=O)Nc1cc(-c2cc(-c3ccccc3S(C)(=O)=O)cnc2N)ccc1OC |  |  | inactive | inhibition [10]: inactive; inhibition [2]: inactive
20 | CCCS(=O)(=O)Nc1ccc(-c2cc(-c3ccc(N4CCNCC4)cc3)cnc2C)cc1OC |  |  | inactive | inhibition [10]: inactive
21 | CCCS(=O)(=O)Nc1cc(-c2cc(-c3cccc(S(C)(=O)=O)c3)cnc2N)ccc1OC | 103 |  | inactive | 
22 | CCS(=O)(=O)Nc1cc(OC)cc(-c2cc(-c3ccc(N4CCNCC4)cc3)cnc2C)c1 | 127 | 86 |  | 
23 | CCCS(=O)(=O)Nc1cc(-c2cc(-c3ccc(N4CCNCC4)cc3)cnc2N)ccc1OC | 32 | 3540 |  | 
24 | CCCS(=O)(=O)Nc1cc(-c2cc(-c3ccc(N4CCNCC4)cc3)cnc2C)cc(F)c1OC |  |  | inactive | 
25 | COc1cc(NS(C)(=O)=O)cc(-c2cc(-c3ccc(N4CCNCC4)cc3)cnc2C)c1 | 296 | 31 |  | 
26 | CCCS(=O)(=O)Nc1cc(OC)cc(-c2cc(-c3ccc(N4CCNCC4)cc3)cnc2C)c1 | 164 | 108 |  | 
27 | CCCS(=O)(=O)Nc1cc(-c2cc(-c3ccc(N4CCNCC4)cc3)cnc2N)cc(OCC)c1OC |  |  | inactive | inhibition [10]: inactive; inhibition [2]: inactive
28 | CC(C)Oc1cc(NS(=O)(=O)C(C)C)cc(-c2cc(-c3ccc(N4CCNCC4)cc3)cnc2N)c1 | 18 |  | inactive | 
29 | CCCS(=O)(=O)Nc1cc(-c2cc(-c3ccc(N4CCNCC4)cc3)cnc2N)cc(OC)c1C |  | 355 |  | inhibition [10]: inactive
30 | CCCS(=O)(=O)N1CCOc2ccc(-c3cc(-c4ccc(N5CCNCC5)cc4)cnc3N)cc21 | 78 |  | inactive | 
31 | CCCS(=O)(=O)Nc1cc(-c2cc(-c3ccc(N4CCNCC4)cc3)cnc2N)cc(Cl)c1OC | 21 | 202 |  | 
32 | CCCS(=O)(=O)Nc1cc(-c2cc(-c3ccc(S(C)(=O)=O)cc3)cnc2N)ccc1OC | 264 |  | inactive | inhibition [2]: inactive
